# Reference: ChEMBL document CHEMBL1806376, “Synthesis and biological properties of macrolactam analogs of the natural product macrolide (-)-A26771B” (2011)
# What was measured:
# Type in all cases: functional
# Enterococcus faecalis = assay: Antibacterial activity against Enterococcus faecalis ATCC 29212 by broth microdilution method
# How it was run: (§1)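 MIC values determined by broth microdilution following the CLSI method.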
# Staphylococcus aureus [1] = assay: Antibacterial activity against Staphylococcus aureus oxford by broth microdilution method; how it was run: as §1
# Haemophilus influenzae [2] = assay: Antibacterial activity against Haemophilus influenzae ATCC 31517 by broth microdilution method; how it was run: as §1
# Escherichia coli = assay: Antibacterial activity against Escherichia coli ATCC 25922 by broth microdilution method; how it was run: as §1
# Pseudomonas aeruginosa = assay: Antibacterial activity against Pseudomonas aeruginosa ATCC 27853 by broth dilution method; how it was run: as §1
# Haemophilus influenzae [3] = assay: Antibacterial activity against efflux knock-out Haemophilus influenzae LS2 by broth microdilution method; how it was run: as §1
# Staphylococcus aureus [4] = assay: Antibacterial activity against Staphylococcus aureus ATCC 25923 by broth microdilution method in presence of 10% human serum
# How it was run: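 MIC determined by broth microdilution per the CLSI method, with 10% human serum added to the medium.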
# Streptococcus pneumoniae [5] = assay: Antibacterial activity against Streptococcus pneumoniae ATCC 49619 by broth microdilution method; how it was run: as §1
# Staphylococcus aureus [6] = assay: Antibacterial activity against Staphylococcus aureus ATCC 25923 by broth microdilution method; how it was run: as §1
# Enterococcus faecium = assay: Antibacterial activity against Enterococcus faecium 1 by broth microdilution method; how it was run: as §1
# Staphylococcus aureus [7] = assay: Antibacterial activity against Staphylococcus aureus ATCC 13709 by broth microdilution method; how it was run: as §1
# Streptococcus pneumoniae [8] = assay: Antibacterial activity against Streptococcus pneumoniae Pen9 IV381-221 by broth microdilution method; how it was run: as §1
# Staphylococcus aureus [9] = assay: Antibacterial activity against methicillin-resistant Staphylococcus aureus Sa2 by broth microdilution method
# How it was run: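 Broth microdilution run according to the CLSI method.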
# [10] = Enterococcus faecalis, ATCC 29212, read-out: MIC
# [11] = Staphylococcus aureus, oxford, read-out: MIC
# [12] = Haemophilus influenzae, ATCC 31517, read-out: MIC
# [13] = Haemophilus influenzae, LS2, read-out: MIC
# [14] = Staphylococcus aureus, ATCC 25923, read-out: MIC
# [15] = Streptococcus pneumoniae, ATCC 49619, read-out: MIC
# [16] = Enterococcus faecium, 1, read-out: MIC
# [17] = Staphylococcus aureus, ATCC 13709, read-out: MIC
# [18] = Streptococcus pneumoniae, Pen9 IV381-221, read-out: MIC
# [19] = Staphylococcus aureus, Sa2, read-out: MIC
SMILES,MIC (Enterococcus faecalis; [10]),MIC (Staphylococcus aureus [1]; [11]),MIC (Haemophilus influenzae [2]; [12]),MIC (Escherichia coli),MIC (Pseudomonas aeruginosa),MIC (Haemophilus influenzae [3]; [13]),MIC (Staphylococcus aureus [4]; [14]),MIC (Streptococcus pneumoniae [5]; [15]),MIC (Staphylococcus aureus [6]; [14]),MIC (Enterococcus faecium; [16]),MIC (Staphylococcus aureus [7]; [17]),MIC (Streptococcus pneumoniae [8]; [18]),MIC (Staphylococcus aureus [9]; [19]),also measured
CO[C@H]1CCCCCCCCC[C@@H](C)OC(=O)CCC1=O,> 64 µg/mL,> 64 µg/mL,> 64 µg/mL,> 64 µg/mL,> 64 µg/mL,64 µg/mL,> 64 µg/mL,> 64 µg/mL,> 64 µg/mL,> 64 µg/mL,> 64 µg/mL,> 64 µg/mL,> 64 µg/mL,
C[C@@H]1CCCCCCCCC[C@H](OC(=O)CCC(=O)OC(C)(C)C)C(=O)CC(N2CCN(C)CC2)C(=O)O1 (some centres not stated),4 µg/mL,2 µg/mL,> 32 µg/mL,> 32 µg/mL,> 32 µg/mL,,> 32 µg/mL,4 µg/mL,4 µg/mL,4 µg/mL,2 µg/mL,2 µg/mL,2 µg/mL,
C[C@@H]1CCCCCCCCC[C@H](OC(=O)CCC(=O)OC(C)(C)C)C(=O)c2[nH]ncc2C(=O)O1,> 64 µg/mL,> 64 µg/mL,> 64 µg/mL,> 64 µg/mL,> 64 µg/mL,8 µg/mL,> 64 µg/mL,> 64 µg/mL,> 64 µg/mL,> 64 µg/mL,> 64 µg/mL,32 µg/mL,> 64 µg/mL,
CO[C@H]1CCCCCCCCC[C@@H](C)OC(=O)/C=C/C1=O,2 µg/mL,1 µg/mL,32 µg/mL,> 64 µg/mL,> 64 µg/mL,4 µg/mL,16 µg/mL,2 µg/mL,1 µg/mL,2 µg/mL,1 µg/mL,2 µg/mL,0.5 µg/mL,
CO[C@H]1CCCCCCCCC[C@@H](C)OC(=O)/C(C)=C/C1=O,> 64 µg/mL,> 64 µg/mL,> 64 µg/mL,> 64 µg/mL,> 64 µg/mL,> 64 µg/mL,> 64 µg/mL,> 64 µg/mL,> 64 µg/mL,> 64 µg/mL,> 64 µg/mL,> 64 µg/mL,> 64 µg/mL,
"COC1CCCCCCCCC[C@@H](C)NC(=O)/C=C/C1=O (single isomer, unassigned; diastereomer 2)",2 µg/mL,,,,,,,,,0.5 µg/mL,,,,MIC (Staphylococcus aureus [1]): 0.5 µg/mL; MIC (Haemophilus influenzae [2]): 2 µg/mL; MIC (Haemophilus influenzae [3]): 0.25 µg/mL; MIC (Staphylococcus aureus [4]): 8 µg/mL; MIC (Streptococcus pneumoniae [5]): 2 µg/mL; MIC (Staphylococcus aureus [6]): 1 µg/mL; MIC (Staphylococcus aureus [7]): 0.5 µg/mL; MIC (Streptococcus pneumoniae [8]): 8 µg/mL; MIC (Staphylococcus aureus [9]): 0.5 µg/mL
CO[C@H]1CCCCCCCCC[C@@H](C)OC(=O)C(S(=O)(=O)c2ccccc2)CC1=O (some centres not stated),4 µg/mL,1 µg/mL,32 µg/mL,> 64 µg/mL,> 64 µg/mL,2 µg/mL,32 µg/mL,4 µg/mL,1 µg/mL,4 µg/mL,1 µg/mL,2 µg/mL,2 µg/mL,
CO[C@H]1CCCCCCCCC[C@@H](C)OC(=O)C(Sc2ccccc2)CC1=O (some centres not stated),> 64 µg/mL,1 µg/mL,> 64 µg/mL,> 64 µg/mL,> 64 µg/mL,2 µg/mL,16 µg/mL,2 µg/mL,1 µg/mL,> 64 µg/mL,1 µg/mL,1 µg/mL,2 µg/mL,
C[C@@H]1CCCCCCCCC[C@H](O)C(=O)/C=C/C(=O)O1,2 µg/mL,1 µg/mL,16 µg/mL,> 32 µg/mL,> 32 µg/mL,1 µg/mL,32 µg/mL,2 µg/mL,2 µg/mL,8 µg/mL,1 µg/mL,2 µg/mL,2 µg/mL,
C[C@@H]1CCCCCCCCC[C@H](OC(=O)CCC(=O)OC(C)(C)C)C(=O)/C=C/C(=O)O1,2 µg/mL,2 µg/mL,> 32 µg/mL,> 32 µg/mL,> 32 µg/mL,8 µg/mL,> 32 µg/mL,2 µg/mL,8 µg/mL,,2 µg/mL,1 µg/mL,0.5 µg/mL,
CO[C@H]1CCCCCCCCC[C@@H](C)OC(=O)C2CC2C1=O (mixture of isomers),> 64 µg/mL,> 64 µg/mL,> 64 µg/mL,> 64 µg/mL,> 64 µg/mL,> 64 µg/mL,> 64 µg/mL,> 64 µg/mL,> 64 µg/mL,> 64 µg/mL,> 64 µg/mL,> 64 µg/mL,> 64 µg/mL,
"COC1CCCCCCCCC[C@@H](C)NC(=O)/C=C/C1=O (single isomer, unassigned; diastereomer 1)",,1 µg/mL,2 µg/mL,> 64 µg/mL,> 64 µg/mL,0.25 µg/mL,8 µg/mL,2 µg/mL,1 µg/mL,,1 µg/mL,8 µg/mL,1 µg/mL,MIC (Enterococcus faecalis): 2 µg/mL; MIC (Enterococcus faecium): 0.5 µg/mL
"CO[C@H]1CCCCCCCCC[C@@H](C)OC(=O)C2OC2C1=O (single isomer, unassigned; diastereomer 1)",,64 µg/mL,> 64 µg/mL,,> 64 µg/mL,> 64 µg/mL,> 64 µg/mL,64 µg/mL,64 µg/mL,32 µg/mL,32 µg/mL,64 µg/mL,> 64 µg/mL,MIC (Enterococcus faecalis): 64 µg/mL
C[C@@H]1CCCCCCCCC[C@H](OC(=O)CCC(=O)O)C(=O)/C=C/C(=O)O1,16 µg/mL,2 µg/mL,> 32 µg/mL,> 32 µg/mL,> 32 µg/mL,16 µg/mL,> 32 µg/mL,16 µg/mL,4 µg/mL,4 µg/mL,2 µg/mL,8 µg/mL,2 µg/mL,
Cc1nc2c([nH]1)CCCCCCCCC[C@@H](C)OC(=O)/C=C/2,32 µg/mL,32 µg/mL,> 64 µg/mL,> 64 µg/mL,> 64 µg/mL,16 µg/mL,> 64 µg/mL,16 µg/mL,32 µg/mL,16 µg/mL,32 µg/mL,8 µg/mL,32 µg/mL,
CC(=O)N(CCOc1ccccc1)C1CC(=O)[C@@H](OC(=O)CCC(=O)OC(C)(C)C)CCCCCCCCC[C@@H](C)OC1=O (some centres not stated),> 32 µg/mL,> 32 µg/mL,> 32 µg/mL,> 32 µg/mL,> 32 µg/mL,> 32 µg/mL,> 32 µg/mL,> 32 µg/mL,> 32 µg/mL,> 32 µg/mL,> 32 µg/mL,> 32 µg/mL,> 32 µg/mL,
C[C@@H]1CCCCCCCCC[C@H](O)C(=O)CC(SCC(F)(F)F)C(=O)O1 (some centres not stated),4 µg/mL,1 µg/mL,32 µg/mL,> 64 µg/mL,> 64 µg/mL,2 µg/mL,32 µg/mL,4 µg/mL,1 µg/mL,4 µg/mL,1 µg/mL,4 µg/mL,1 µg/mL,
CO[C@H]1CCCCCCCCC[C@@H](C)OC(=O)C2OC2C1=O (stereo in doubt; 16b),> 64 µg/mL,,,> 64 µg/mL,,,,,,,,,,MIC (Staphylococcus aureus [1]): >64 µg/mL; MIC (Streptococcus pneumoniae [5]): >64 µg/mL; MIC (Staphylococcus aureus [6]): >64 µg/mL; MIC (Enterococcus faecium): >64 µg/mL; MIC (Staphylococcus aureus [7]): >64 µg/mL; MIC (Streptococcus pneumoniae [8]): >64 µg/mL
CC(=O)O[C@H]1CCCCCCCCC[C@@H](C)OC(=O)/C=C/C1=O,4 µg/mL,1 µg/mL,32 µg/mL,> 64 µg/mL,> 64 µg/mL,4 µg/mL,16 µg/mL,2 µg/mL,1 µg/mL,2 µg/mL,0.5 µg/mL,4 µg/mL,0.5 µg/mL,
